Measured values from different studies.
Each line is one published result; the experiments were not run side by side.
Target: Serine/threonine-protein kinase TBK1 (TBK1, Homo sapiens, UniProt Q9UHD2)
Residues used in one study (Q9UHD2 1-729): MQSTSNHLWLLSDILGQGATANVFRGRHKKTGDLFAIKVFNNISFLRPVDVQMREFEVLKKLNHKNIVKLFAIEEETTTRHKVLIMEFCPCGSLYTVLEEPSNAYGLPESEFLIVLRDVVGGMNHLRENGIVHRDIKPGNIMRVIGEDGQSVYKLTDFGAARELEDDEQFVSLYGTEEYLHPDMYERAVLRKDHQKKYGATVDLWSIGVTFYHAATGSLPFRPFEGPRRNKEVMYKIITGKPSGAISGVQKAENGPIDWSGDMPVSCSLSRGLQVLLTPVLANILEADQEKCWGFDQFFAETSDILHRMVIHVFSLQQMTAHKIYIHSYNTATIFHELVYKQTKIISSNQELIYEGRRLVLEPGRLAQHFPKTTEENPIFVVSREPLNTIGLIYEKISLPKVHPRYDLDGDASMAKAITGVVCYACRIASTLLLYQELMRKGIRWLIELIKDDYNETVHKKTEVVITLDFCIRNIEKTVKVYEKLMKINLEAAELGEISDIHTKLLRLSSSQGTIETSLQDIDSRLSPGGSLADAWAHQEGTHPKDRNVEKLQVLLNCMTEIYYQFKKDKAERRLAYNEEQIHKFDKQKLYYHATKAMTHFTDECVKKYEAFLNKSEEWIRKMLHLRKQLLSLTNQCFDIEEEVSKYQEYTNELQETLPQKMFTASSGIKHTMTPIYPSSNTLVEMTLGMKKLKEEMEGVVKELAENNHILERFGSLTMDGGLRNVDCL

CCCCC(=O)Nc1ccc(-c2ccc3ncn(CCC)c(=O)c3c2)cn1 — remaining binding (binding, competition with immobilised ligand; 0.5 µM): 100%
COc1ccc2[nH]c3c4[nH]c5ccc(OC)cc5c4c4c(c3c2c1)C(=O)NC4=O — remaining binding (binding; 1 µM): 59%
CC(C)S(=O)(=O)c1ccc2nccc(Nc3ccc4sc(C5CCCC5)nc4c3)c2c1 — activity vs control (enzyme activity, inhibitor; 1 µM): 114%
C=CC(=O)N1CCC([C@@H]2CCNc3c(C(N)=O)c(-c4ccc(Oc5ccccc5)cc4)nn32)CC1 — inhibition (enzyme activity, inhibitor; 1 µM): 15%
Cc1cc(O)c(-c2ccc([C@@H](C)CN(C)C)cc2)c2c1[nH]c(=O)c1sccc12 — inhibition (enzyme activity, inhibitor; 0.1 µM): -4.68%
C#Cc1cc(-c2cc(Nc3nc(N[C@@H](C)c4ccc(F)cn4)ncc3Cl)n[nH]2)ccc1C=O — inhibition (enzyme activity, inhibitor; 0.2 µM): 5.56%
CC#CC(=O)N1CCC[C@H]1c1nc(-c2ccc(C(=O)Nc3ccccn3)cc2)c2c(N)nccn12 — inhibition (enzyme activity, inhibitor; 1 µM): 5%
C[C@H]1CC[C@H](n2c3cnccc3c3cnc(Nc4ccc5c(n4)CCN(C(=O)CO)C5)nc32)CC1 — remaining signal (cell-free assay; 1 µM): 100%
